pIC50: −log10 of the molar value.
How the values were obtained:
[1] = biological target: T1, Acyl-CoA:cholesterol acyltransferase (Oryctolagus cuniculus, UniProt Q95214); assay: Tested for in vitro inhibition against Acyl coenzyme A:cholesterol acyltransferase of intestinal microsomes in cholesterol-fed rabbits; parameters: species or system Microsome
T1 sequence (Q95214 whole entry): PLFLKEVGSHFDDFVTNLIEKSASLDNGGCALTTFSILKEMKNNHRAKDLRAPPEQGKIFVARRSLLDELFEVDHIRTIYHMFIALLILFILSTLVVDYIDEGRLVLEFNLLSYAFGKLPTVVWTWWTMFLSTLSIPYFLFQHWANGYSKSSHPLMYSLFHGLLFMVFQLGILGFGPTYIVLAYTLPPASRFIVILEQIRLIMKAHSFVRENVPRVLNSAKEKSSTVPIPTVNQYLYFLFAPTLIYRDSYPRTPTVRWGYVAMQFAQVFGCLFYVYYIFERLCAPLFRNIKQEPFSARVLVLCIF
In short: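 Microsomes were prepared from intestine of cholesterol-fed rabbits. ACAT activity was measured using [1-14C]oleoyl-CoA as substrate. Each determination was run in triplicate.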

[2] = Compound was evaluated for the distribution coefficient at pH 7.4; format: physicochemical; settings: octanol/water, read-out: logD
Rattus norvegicus [3] = species: Rattus norvegicus; assay: Percent change in total cholesterol in peanut oil (5.5%) - cholic acid (0.3%) - Cholesterol (1.5%) fed rats after a single dose; format: functional
In short: (§1)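 Male Sprague-Dawley rats (200-225 g), n=5-7/group, given a single oral dose at 4 p.m. as a suspension in 1.5% CMC/0.2% Tween-20 in water (50 mg/kg); controls received vehicle alone. The rats then had free access to chow with peanut oil, cholesterol and cholic acid. At 8 a.m. next day they were bled by cardiac puncture under ether, and serum total cholesterol was measured as % change versus controls (unpaired two-tailed t-test).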

Rattus norvegicus [4] = species: Rattus norvegicus; assay: Percent change in total cholesterol in peanut oil (5.5%)-, cholic acid (0.3%)-, Cholesterol (1.5%)-fed rats after a single dose.; format: functional; in short: as §1
Rattus norvegicus [5] = assay: Compound was evaluated for the percentage change in total cholesterol in peanut oil (5.5%)-cholic acid (0.3%)-cholesterol (1.5%)-fed rats at 30 mg/kg; format: functional

pIC50 [1]	logD [2]	SMILES	Delta TC (Rattus norvegicus [3]) [%]	Delta TC (Rattus norvegicus [4]) [%]	Delta TC (Rattus norvegicus [5]) [%]
7.36	5.23	CC(C)c1cccc(C(C)C)c1NC(=O)NCC1(c2cccc(CBr)c2)CCCC1	-26	–	–
7.60	–	Cc1ccc(C2(CNC(=O)Nc3c(C(C)C)cccc3C(C)C)CCCC2)cc1	-70	–	–
5.51	–	CC(C)c1cccc(C(C)C)c1NC(=O)NCC1(c2ccc(C(=O)O)cc2)CCCC1	–	-8	–
7.49	–	CC(C)c1cccc(C(C)C)c1NC(=O)NCC1(c2ccc(Cl)cc2)CCCC1	-64	–	–
7.38	–	CC(C)c1cccc(C(C)C)c1NC(=O)NCC1(c2ccc(O)cc2)CCCC1	–	-31	–
7.54	–	CC(C)c1cccc(C(C)C)c1NC(=O)NCC1(c2ccc(N)cc2)CCCC1	–	-76	–
6.80	–	CC(C)c1cccc(C(C)C)c1NC(=O)NCC1(c2ccc(CC(C)(C)C)cc2)CCCC1	-53	–	–
7.62	3.61	CC(C)c1cccc(C(C)C)c1NC(=O)NCC1(c2cccc(CC#N)c2)CCCC1	–	-31	–
7.57	–	CC(C)c1cccc(C(C)C)c1NC(=O)NCC1(c2ccccc2[N+](=O)[O-])CCCC1	–	-45	–
7.30	–	CC(C)c1cccc(C(C)C)c1NC(=O)NCC1(c2ccc(N(C)C)cc2C(F)(F)F)CCCC1	–	–	–
6.44	–	COC(=O)c1ccc(C2(CNC(=O)Nc3c(C(C)C)cccc3C(C)C)CCCC2)cc1	–	-3	–
7.68	–	CC(C)c1cccc(C(C)C)c1NC(=O)NCC1(c2ccc(N(CCO)CCO)cc2)CCCC1	–	-50	–
6.88	–	CC(C)c1cccc(C(C)C)c1NC(=O)NCC1(c2ccc([N+](=O)[O-])cc2)CCCC1	–	–	–
7.82	–	CC(C)c1cccc(C(C)C)c1NC(=O)NCC1(c2cccc(CO)c2)CCCC1	–	-40	–
7.64	–	CC(C)c1cccc(C(C)C)c1NC(=O)NCC1(c2ccc(F)cc2)CCCC1	-57	–	–
7.68	–	CC(C)c1cccc(C(C)C)c1NC(=O)NCC1(c2cccc(N)c2)CCCC1	–	-75	–
7.48	4.55	CC(=O)OCCN(CCOC(C)=O)Cc1cccc(C2(CNC(=O)Nc3c(C(C)C)cccc3C(C)C)CCCC2)c1	–	-35	-71
7.47	–	CC(C)c1cccc(C(C)C)c1NC(=O)NCC1(c2ccc(OCc3ccccc3)cc2)CCCC1	–	-33	–
7.52	–	CC(C)c1cccc(C(C)C)c1NC(=O)NCC1(c2cccc(OCc3ccccc3)c2)CCCC1	–	-73	–
7.51	–	COc1ccc(C2(CNC(=O)Nc3c(C(C)C)cccc3C(C)C)CCCC2)cc1	–	-41	–
7.48	–	CC(C)c1cccc(C(C)C)c1NC(=O)NCC1(c2cccc(N(C)C)c2)CCCC1	–	-63	–
7.17	4.87	CC(C)c1cccc(C(C)C)c1NC(=O)NCC1(c2cccc(CN(C)C)c2)CCCC1.Cl	–	-44	-46
7.18	–	CC(C)c1cccc(C(C)C)c1NC(=O)NCC1(c2ccc(C(F)(F)F)cc2)CCCC1	-39	–	–

— ChEMBL document CHEMBL1127826, “Inhibitors of acyl-CoA:cholesterol acyltransferase (ACAT). 7. Development of a series of substituted N-phenyl-N'-[(1-phenylcyclopentyl)methyl]ureas with enhanced hypocholesterolemic activity” (J Med Chem, 1994)
